Compound activity: PubChem BioAssay, several laboratories
Compounds with a hit are over-represented: about 3% of the library has one in this group of screens.
Beta2AR agonist = agonists of human beta-2 adrenergic receptor inducing internalization; P07550; Am2.2-beta2AR cells, FAP receptor internalization, flow cytometry; response, % (no concentration beside the values); actives 0.43% (n = 340,000);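 active = response above a set limit, near 3 SD of response in nonfluorescent compounds, cut at about 42% in these data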
MC4R antag cAMP = human MC4R antagonism in cAMP assay; P32245; AID 540295; inhibition, % at 6.5 µM; actives 0.48% (n = 360,000); MC4R-expressing cells, MTII-stimulated cAMP, LANCE TR-FRET;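 active = inhibition above its plate's cutoff, the mean of tested wells on that plate plus 3 SD, cut at about 29% in these data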;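 also: 0% = Melanotan II alone and 100% = Melanotan II plus saturating MCL0020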
Target sequence (P32245 whole entry, looked up): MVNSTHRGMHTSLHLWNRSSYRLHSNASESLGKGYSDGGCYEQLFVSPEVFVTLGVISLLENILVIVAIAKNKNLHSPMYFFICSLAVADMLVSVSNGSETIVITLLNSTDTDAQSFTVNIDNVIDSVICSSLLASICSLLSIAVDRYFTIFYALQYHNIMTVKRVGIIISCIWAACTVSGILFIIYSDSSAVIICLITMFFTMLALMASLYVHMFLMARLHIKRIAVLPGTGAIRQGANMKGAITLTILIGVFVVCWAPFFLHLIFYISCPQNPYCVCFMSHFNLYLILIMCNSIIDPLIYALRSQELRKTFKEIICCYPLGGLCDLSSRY
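system = U2OS cells with stable human MC4R expression | also added = Melanotan II challenge after compound preincubation | dosing = one concentration, 6.5 µM nominal | incubation = compound 30 min, challenge 1 h, detection 1 h | measured by = TR-FRET with Eu-cAMP and labeled anti-cAMP, 671 nm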
ABHD5-PLIN5 inh = inhibitors of human ABHD5-perilipin-5 interaction; Split G. princeps luciferase complementation, luminescence, 4 h; inhibition, % at 4 µM; actives 0.78% (n = 360,000);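 active = inhibition above the mean inhibition across every tested compound plus 3 SD, cut at about 22% in these data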;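 also: 0% = DMSO only wells and the 100% control is not disclosed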
PfGluPho inh = PfG6PD (Plasmodium falciparum) enzyme inhibition; PfGluPho enzyme, NADPH resazurin-diaphorase fluorescence; inhibition, % at 20 µM; actives 0.78% (n = 350,000); AID 504690;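 active = inhibition reaching at least a set limit at 20 µM in the primary screen, cut at about 59% in these data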;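 also: 0% = DMSO wells with substrate and 100% = DMSO wells lacking glucose-6-phosphate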
MC4R barr agon = human MC4R agonism via beta-arrestin. actives 0.98% (n = 360,000). U2OS MC4R beta-arrestin complementation, luminescence; percent of melanotan II response, DMSO zero. P32245. activation, % at 8.9 µM;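 active = activation above a per-plate cutoff, the mean activation of sample wells on that plate plus 3 SD, cut at about 8% in these data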
U2OS cAMP counter = U2OS forskolin cAMP inhibition counter-screen; parental U2OS, LANCE TR-FRET; shares compounds with MC4R antag cAMP; AID 602193; actives 26% (n = 1,600); inhibition, % at 6.5 µM;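 active = mean inhibition over triplicates above the low-control well mean plus 3 SD, set per campaign, cut at about 13% in these data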;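 also: signal is single emission at 671 nm which falls as cellular cAMP rises; 0% = forskolin-stimulated wells and 100% = buffer without forskolin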
MC4R antag conf = human MC4R cAMP antagonism confirmation. actives 27% (n = 1,600). MC4R-expressing cells, MTII-stimulated cAMP, TR-FRET. AID 602195. inhibition, % at 6.5 µM. shares compounds with MC4R antag cAMP; in the data active = inhibition above about 29%;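 also: 0% = agonist stimulated wells alone and 100% = agonist stimulated wells plus saturating reference antagonist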
An asterisk follows results filed as active; x = no result shown.

SMILES	Beta2AR agonist	MC4R antag cAMP	ABHD5-PLIN5 inh	PfGluPho inh	MC4R barr agon	U2OS cAMP counter	MC4R antag conf
COc1ccc(N2CCN(c3nc(Cl)nc(Nc4ccc(F)cc4)n3)CC2)cc1	9.8	38.0*	-5.2	11.6	-2.8	14.1*	54.7*
CN(C(=O)CSc1n[nH]c(=O)[nH]c1=O)c1ccccc1	6.6	4.7	5.8	-20.6	2.0	x	x
CC(C)=CC(=O)N1CCC(n2nccc2NC(=O)CCc2ccccc2)CC1	-4.4	35.1*	-4.5	-11.3	2.5	4.3	6.1
O=C1CNC(=O)/C1=C/c1ccc(Br)cc1	2.3	31.6*	19.0	-3.2	-0.3	1.3	-5.6
CC(C)(C)C(=O)/C(C#N)=C/c1cccs1	-0.2	-0.8	-1.2	-1.1	0.1	x	x
COc1ccc(/C=C2\Cc3ccccc3C2=O)cc1OC	1.4	0.8	4.2	12.1	-2.1	x	x
CCOC(=O)C1=C(N)n2c(s/c(=C/c3ccco3)c2=O)=C(C(=O)OC)C1c1ccco1 (configuration not stated)	-8.3	-10.7	8.8	0.5	-1.2	x	x
CCOC(=O)c1sc(NC(=O)CCc2ccc(OC)cc2)nc1C	7.4	49.9*	-8.4	-17.1	1.6	0.6	15.6
COc1cc(/C=C(/C#N)C(=O)NC(C)c2ccccc2)cc(OC)c1O (configuration not stated)	8.3	10.4	14.1	15.9	0.9	x	x
Cc1ccccc1Nc1nc(N)nc(CSc2nnnn2-c2ccccc2)n1	-10.5	-13.9	1.4	23.3	-0.1	x	x
O=C(Nc1ccc(Cl)cc1)NC1CCCc2ccccc21 (configuration not stated)	2.8	6.0	5.4	-13.2	4.5	x	x
O=[N+]([O-])c1ccc(/C=C/c2ccncc2)cc1	8.5	9.1	-0.7	20.5	-0.6	x	x
CC(CCc1ccccc1)NC(=O)COC(=O)c1ccc(S(C)(=O)=O)c([N+](=O)[O-])c1 (configuration not stated)	29.8	69.8*	6.5	7.8	-2.7	32.2*	55.5*
Cc1ccc(O)c(C(=O)CC(=O)c2ccccc2Cl)c1	4.1	-0.1	-2.7	-9.5	4.0	x	x
NNC(=O)c1cccc(O)c1	0.5	-4.2	-4.4	-1.5	-3.4	x	x
CCOC(=O)/C=C/C(=O)Nc1cccc([N+](=O)[O-])c1	7.0	34.2*	43.6*	47.7	-4.7	25.8*	60.1*
O=S(=O)(NCCN1CCOCC1)c1cc(Cl)c(Cl)cc1Cl	-8.4	-4.2	4.1	-16.6	0.1	x	x
Cc1cc(C(=O)COC(=O)C2=NN(c3ccccc3)C(=O)CC2)c(C)n1CC(F)(F)F	15.1	29.7*	7.2	-5.0	1.9	0.0	-6.4
S=c1[nH]nc(-c2ccc3ccccc3n2)n1-c1ccc(Cl)cc1	-9.9	13.8	-3.9	36.0	0.7	x	x
COc1cccc(OC)c1C(=O)NC(=O)Nc1c(C)cccc1C	1.7	28.6*	2.0	-10.3	-2.1	-0.1	0.1
Nc1ccc(S(=O)(=O)NCC(=O)OCCOc2ccccc2)cc1[N+](=O)[O-]	-4.6	32.6*	-5.3	13.2	-3.6	26.9*	24.3
Cn1c(=O)c([N+](=O)[O-])c(NCCCn2ccnc2)c2ccccc21	-3.3	1.8	9.5	1.2	-1.9	x	x
CN(C(=O)COC(=O)c1nc(Cl)c(Cl)c(Cl)c1Cl)C1CCS(=O)(=O)C1 (configuration not stated)	5.8	43.2*	4.7	10.6	-1.8	14.8*	37.7*
O=C(NCc1ccccc1)c1c(Cl)nc(Cl)c(Cl)c1Cl	12.2	64.0*	2.2	3.3	0.3	45.3*	64.4*
O=C(Nc1nnc(C2CCCC2)s1)C1CCN(S(=O)(=O)c2ccc(Cl)cc2)CC1	-3.7	29.9*	3.4	-15.5	1.1	-0.4	-2.5
SMILES	Beta2AR agonist	MC4R antag cAMP	ABHD5-PLIN5 inh	PfGluPho inh	MC4R barr agon	U2OS cAMP counter	MC4R antag conf
COc1ccc(/C=C/C(=O)c2ccc([N+](=O)[O-])o2)cc1	59.2*	30.1*	18.0	28.8	-2.6	7.8	7.2
Cc1ccccc1NC(=O)COC(=O)c1ccc(S(C)(=O)=O)c([N+](=O)[O-])c1	16.4	47.0*	10.3	-4.4	-1.9	32.7*	50.6*
CCN1CCN(CC(=O)N2N=C(c3cccs3)CC2c2ccc(OC)c(OC)c2)C(=O)C1=O (configuration not stated)	-2.6	7.6	2.4	-7.9	0.9	x	x
COc1ccc2c(c1)[nH]c1c(=O)n(/N=C/c3ccc(OC)c(COc4ccccn4)c3)cnc12	20.6	-5.3	-1.1	11.5	0.0	x	x
Cc1ccc(-n2nc(-c3ccc(OC(F)(F)F)cc3)cc2N)cc1C	6.1	29.2*	-3.0	27.0	4.2	3.9	8.0
COc1cc(/C=C2\C(=N)N3N=C(S(C)(=O)=O)SC3=NC2=O)ccc1OCCOc1ccc(C)cc1	10.0	33.7*	-1.3	-21.4	-0.1	1.3	-9.6
COc1cc(NC(=O)C2=C(N3CCOCC3)/C(=C/c3ccc(Cl)cc3)CC2)cc(OC)c1OC	21.8	28.7*	8.8	6.6	0.5	-0.2	5.3
O=C(COC(=O)CNS(=O)(=O)c1c(Cl)cccc1Cl)Nc1ccccc1Sc1ccccc1	-1.9	32.1*	0.0	9.2	0.1	18.4*	37.2*
NS(=O)(=O)c1ccc(CNC(=O)Cc2ccccc2[N+](=O)[O-])cc1	-5.6	-0.7	4.7	-0.6	-0.5	x	x
CN(Cc1ccccc1)/C(=N/O)c1cccc(Cl)c1	6.4	10.0	-1.7	9.8	0.3	x	x
CCOc1cc(/C=C2\N=C(C)OC2=O)cc(Br)c1OCC(=O)OC	12.9	44.2*	5.5	-0.6	-1.2	-2.6	-12.7
C=CCn1c(=NC(=O)c2ccc(S(=O)(=O)N3CCc4ccccc4C3)cc2)sc2cc(S(N)(=O)=O)ccc21	5.3	-2.5	-8.3	1.7	-2.5	x	x
CCOc1ccc2nc(NC(=O)CSc3nc(-c4ccccc4)c(C#N)c(=O)[nH]3)sc2c1	4.0	31.4*	-5.6	-60.5	0.4	8.0	18.4
Cc1ccc(S(=O)(=O)/N=C(/Nc2ccc(F)cc2F)c2ccc(F)cc2)cc1	-6.9	2.6	6.7	-5.2	-1.1	x	x
O=C(CN(Cc1ccco1)Cc1ccco1)Nc1cc(S(=O)(=O)N2CCCCC2)ccc1Cl	1.4	29.1*	3.5	6.3	3.4	5.3	11.0
Cc1ccc(S(=O)(=O)/N=C(\c2ccccc2)N(C)S(=O)(=O)c2ccc(C)cc2)cc1	-10.2	-1.7	-9.0	55.2	-1.3	x	x
CCOC(=O)CC(NC(=O)Cn1nnc(-c2ccccc2F)n1)c1ccc(OC)cc1 (configuration not stated)	0.4	29.7*	-2.5	-16.0	1.0	2.8	0.8
